Published values pooled from the literature.
Mode: inhibitor
rep methyltransferase: Replicase polyprotein 1ab, methyltransferase (rep, Severe acute respiratory syndrome coronavirus 2, UniProt P0DTD1)
rep main protease: Replicase polyprotein 1ab, main protease (rep, Severe acute respiratory syndrome coronavirus 2, UniProt P0DTD1)
rep papain-like protease: Replicase polyprotein 1ab, papain-like protease (rep, Severe acute respiratory syndrome coronavirus 2, UniProt P0DTD1)

CC(=O)[C@]1(O)Cc2c(O)c3c(c(O)c2[C@@H](O[C@H]2C[C@H](N)[C@H](O)[C@H](C)O2)C1)C(=O)c1ccccc1C3=O  IC50 (rep methyltransferase; enzyme activity): 38.5 µM
COc1ncc(-c2ccc3nccc(-c4ccnnc4)c3c2)cc1NS(=O)(=O)c1ccc(F)cc1F  IC50 (rep main protease; enzyme activity): > 20 µM
Cc1ccc2[nH]ncc2c1C(=O)NC[C@H]1Cc2ccccc2CN1C(=O)C[C@H](C)c1ccco1  IC50 (rep main protease; enzyme activity): 56.9 µM
NCCOc1cc(C(=O)Nc2cc(OCCN)c3ccccc3n2)nc(C(=O)Nc2cc(OCCN)c3ccccc3n2)c1  IC50 (rep methyltransferase; enzyme activity): 3.19 µM
CO/N=C(\C(=O)N[C@@H]1C(=O)N2C(C(=O)O)=C(CSC(=O)c3ccco3)CS[C@H]12)c1csc(N)n1  IC50 (rep main protease; enzyme activity): > 20 µM
CC(C)[C@H](NC(=O)[C@H](CCCNC(=N)N)NC(=O)N[C@@H](Cc1ccccc1)C(=O)O)C(=O)N[C@H](C=O)CCCNC(=N)N  IC50 (rep main protease; enzyme activity, FRET): 48.6 µM
Nc1nnc(Sc2ncc([N+](=O)[O-])s2)s1  IC50 (rep main protease; enzyme activity): 0.03 µM
Clc1ccc(C(Cn2ccnc2)OCc2csc3c(Cl)cccc23)c(Cl)c1 (stereo not drawn)  IC50 (rep main protease; enzyme activity in cells): 7.45 µM
CC(C)c1nc(CN(C)C(=O)N[C@@H](CCN2CCOCC2)C(=O)N[C@H](CC[C@H](Cc2ccccc2)NC(=O)OCc2cncs2)Cc2ccccc2)cs1  IC50 (rep main protease; enzyme activity in cells): > 20 µM
CCOC(=O)c1c(NC(=O)c2cc3ccccc3o2)sc(C)c1C  IC50 (rep methyltransferase; enzyme activity): 27.9 µM
Cc1ccc(-c2nc(N3CCOCC3)s[n+]2-c2ccccc2)cc1  IC50 (rep main protease; enzyme activity): 0.353 µM
COc1cc(C[C@@H](C)[C@@H](C)Cc2ccc(O)c(OC)c2)ccc1O  IC50 (rep papain-like protease; enzyme activity, FRET): 4.24 µM
O=C1C=CC(=O)C2=C1C1c3ccccc3C2c2ccccc21  IC50 (rep main protease; enzyme activity): 0.24 µM
Cc1c(O)cccc1C(=O)N[C@@H](CSc1ccccc1)[C@H](O)CN1C[C@H]2CCCC[C@H]2C[C@H]1C(=O)NC(C)(C)C  IC50 (rep main protease; enzyme activity): > 240 µM
CC(C)C[C@H](NC(=O)[C@@H](NC(=O)OCc1ccccc1)C(C)(C)C)C(=O)N(C)N(C#N)CCC(N)=O  IC50 (rep main protease; enzyme activity): 0.775 µM
COc1cc(-c2ccc(/N=N/c3ccc4c(S(=O)(=O)O)cc(S(=O)(=O)O)c(N)c4c3O)c(OC)c2)ccc1/N=N/c1ccc2c(S(=O)(=O)O)cc(S(=O)(=O)O)c(N)c2c1O  IC50 (rep main protease; enzyme activity): 9.82 µM
Cc1cc(-c2ccc(/N=N/c3ccc4c(S(=O)(=O)O)cc(S(=O)(=O)O)c(N)c4c3O)c(C)c2)ccc1/N=N/c1ccc2c(S(=O)(=O)O)cc(S(=O)(=O)O)c(N)c2c1O  IC50 (rep methyltransferase; enzyme activity): 4.84 µM
N[C@@H](Cc1ccc(O)c(O)c1)C(=O)O  IC50 (rep main protease; enzyme activity): 5.6 µM
NC(=O)CI  IC50 (rep methyltransferase; enzyme activity): 22.4 µM
COc1cc(C[C@@H]2NCCc3cc(O)c(O)cc32)cc(OC)c1OC  IC50 (rep main protease; enzyme activity): > 20 µM
COC(=O)c1c(NC(=O)c2cc3ccccc3o2)sc(C)c1C  IC50 (rep methyltransferase; enzyme activity): 22.8 µM
COc1ccc(-c2nc(NC(=O)c3ccc(C)c(F)c3)n[nH]2)cc1OC  IC50 (rep main protease; enzyme activity): 0.47 µM
CC(=O)N1CCN(C(=S)c2ccc(Cl)cc2)CC1  IC50 (rep methyltransferase; enzyme activity): 181 µM
Cc1coc2c1C(=O)C(=O)c1c-2ccc2c1CCCC2(C)C  IC50 (rep papain-like protease; enzyme activity, FRET; pH 7.5): 15.3 µM
